From ChEMBL document CHEMBL1949639, “New losartan-hydrocaffeic acid hybrids as antihypertensive-antioxidant dual drugs: Ester, amide and amine linkers” (2012)

What was measured:
[1] = Antioxidant activity assessed as trolox equivalent of ABTS radical scavenging activity relative to control; assay type: functional
Summary of the method: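 Metmyoglobin/H2O2 oxidation of ABTS to its radical, read as absorbance at 600 nm in 96-well format. Samples taken from K2CO3-solubilised stocks diluted in PBS. Activity expressed as TEAC: the concentration (mM) giving the same percentage change in ABTS radical absorbance as 1 mM Trolox.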

[2] = Antihypertensive activity against angiotensin-2-induced cell contraction in Wistar rat VSMC assessed as changes in planar cell surface area after 30 mins by planimetric technique; assay type: functional
Summary of the method: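 VSMC from thoracic aortas of Wistar rats, collagenase-digested, grown in DMEM/Ham's F-12 with 10% foetal calf serum at 37 °C, 5% CO2, used at passages 3–5. Cells in Tris-glucose buffer pH 7.45 with angiotensin II plus compound, […], for 30 min. Photographed at 0 and 30 min, planar surface area by planimetry. 4–8 cells per experiment, mean of 5 experiments gives percent inhibition of contraction.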

Rattus norvegicus = experiment: Antihypertensive activity in Wistar rat assessed as decrease of L-NAME-induced systolic arterial pressure at 20 mg/kg, po administered with drinking water qd for 3 days by sphygmomanometer; assay type: functional, Artery; conditions: dose 30 mg/kg, in the assay text read “30 mg/kg” for “20 mg/kg”
Summary of the method: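 Two-month-old male Wistar rats received L-NAME in drinking water (20 mg/kg/day). After one week, losartan (20 mg/kg/day) or hybrids (30 mg/kg/day) were given daily in drinking water for three days. At least six animals per group. Arterial pressure measured in conscious rats by tail-cuff sphygmomanometer.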

SMILES | Ratio [1] | inhibition (INH) [2] | Activity (Rattus norvegicus)
O=C(O)/C=C/c1ccc(O)c(O)c1 | 0.2 |  | 
CCCCc1nc(Cl)c(C(=O)OCCCc2ccc(O)c(O)c2)n1Cc1ccc(-c2ccccc2-c2nn[nH]n2)cc1 | 0.1 | 88% | 9 mmHg
COc1cc(C(=O)O)ccc1O | 0.202 |  | 
O=C(O)c1ccc(O)c(O)c1 | 0.153 |  | 
CC[C@H](C)[C@H](NC(=O)[C@H](Cc1ccc(O)cc1)NC(=O)[C@@H](NC(=O)[C@H](CCCNC(=N)N)NC(=O)[C@@H](N)CC(=O)O)C(C)C)C(=O)N[C@@H](Cc1cnc[nH]1)C(=O)N1CCC[C@H]1C(=O)N[C@@H](Cc1ccccc1)C(=O)O [ANGIOTENSIN II] |  | 82% | 
CCCCc1nc(Cl)c(C(=O)O)n1Cc1ccc(-c2ccccc2-c2nn[nH]n2)cc1 | 0.03 |  | 
O=C(O)CCc1ccc(O)c(O)c1 [DIHYDROCAFFEIC ACID] | 0.36 | 85% | 
CCCCc1nc(Cl)c(CO)n1Cc1ccc(-c2ccccc2-c2nnn[nH]2)cc1 [LOSARTAN] | 0.03 | 93% | 13 mmHg
CCCCc1nc(Cl)c(CNC(=O)CCc2ccc(O)c(O)c2)n1Cc1ccc(-c2ccccc2-c2nn[nH]n2)cc1 | 0.27 | 90% | 13 mmHg
COc1cc(C(=O)O)cc(OC)c1O | 1.07 |  | 
CC(C)(C)c1cc(C(=O)O)cc(C(C)(C)C)c1O | 0.181 |  | 
CCCCc1nc(Cl)c(CNCCCc2ccc(O)c(O)c2)n1Cc1ccc(-c2ccccc2-c2nn[nH]n2)cc1 | 0.13 | 92% | 
CCCCc1nc(C(=O)OCCCc2ccc(O)c(O)c2)c(Cl)n1Cc1ccc(-c2ccccc2-c2nn[nH]n2)cc1 | 0.24 | 95% | 14 mmHg
CC(C)(C)c1cc(CC(=O)O)cc(C(C)(C)C)c1O | 1.06 |  | 
CCCCc1nc(Cl)c(C(=O)NCCCc2ccc(O)c(O)c2)n1Cc1ccc(-c2ccccc2-c2nn[nH]n2)cc1 | 0.17 | 93% | 1 mmHg
CCCCc1nc(Cl)c(COC(=O)CCc2ccc(O)c(O)c2)n1Cc1ccc(-c2ccccc2-c2nnn[nH]2)cc1 | 0.31 | 94% | 29 mmHg
